PKD1 inh – inhibitors of human PKD1 kinase; inhibition, % (no concentration beside the values); PKD1 kinase fluorescence polarization assay; actives 0.056% (n = 200,000); in the data active means inhibition above about 50%
Rad51 HR inh – Rad51 (human) homologous recombination inhibition; Q06609; inhibition, % at 10 µM; hRad51 DNA strand exchange, fluorescence dequenching; actives 0.085% (n = 200,000);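 active means inhibition above 40% at the single screening dose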;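 further: 0% = DMSO control wells and 100% = blanks with heterologous ssDNA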
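Read-out basis: percent inhibition relative to plate controls and blanks / Assay system: human Rad51 nucleoprotein filaments preassembled on unlabelled ssDNA / Timing: filaments 15 min 37 °C, then compound 30 min / Control set: per-plate controls and blanks / Technique: fluorescence dequenching at 485/520 nm / Compound: 10 µM final, single point / Also added: Fluorescein- and BHQ1-tagged 47-mer duplex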
ROMK mod – human ROMK K+ channel modulation, primary screen | P48048 | Tet-inducible ROMK, thallium flux fluorescence; actives lie on both sides | B-score at 10 µM | actives 2% (n = 130,000) | AID 1918;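 active means signal ratio slope over the read window, or its plate-corrected B-score, at least 3 SD from the plate mean, either direction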;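 further: B-score of the F/F0 ratio slope over 7 to 12 s after thallium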
KCC2 mod – KCC2 (human) Cl- transport modulation. actives 2.2% (n = 190,000). KCC2 cells, thallium flux FluoZin-2 fluorescence. B-score of Tl+ flux slope (higher = more flux/activation; lower = inhibition) at 10 µM. Q9H2X9;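 active means thallium flux slope and its plate-corrected score both differing from the plate sample mean at a set confidence after two filtering rounds, in either direction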;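 further: slope of fluorescence scaled to starting intensity during 10 to 20 s after thallium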
ROMK hit retest – retested hit modulating human ROMK potassium channel; shares compounds with ROMK mod; ROMK thallium flux, fluorescence ratio; stronger effect = lower value; normalized thallium flux (F/F0 slope) at 10 µM; actives 54% (n = 3,000); AID 1917;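 active means Flux at 10 µM at least 3 SD below or above vehicle control mean in one or both replicates; inconclusive means no clear call, values can overlap the other calls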
Numbers without * were called inactive. This is a sample that favours compounds with a hit; in the whole collection about 3% have one here.

Results for COc1ccc(N/N=C(\C#N)C(=N)SCc2ccccc2)cc1 ?
PKD1 inh: -1; Rad51 HR inh: 17; KCC2 mod: -0.025; ROMK hit retest: 0.053*

What do the screens show for `O=C(Cn1cnc2c(nnn2Cc2ccc(Cl)cc2)c1=O)c1ccccc1`?
PKD1 inh: -3; Rad51 HR inh: 1; KCC2 mod: -2.6

How did CCCCCCOc1ccc(NC(=O)CC2C(=O)N(CC)C(=S)N2Cc2ccco2)cc1 (stereo not given) do in these assays?
PKD1 inh: 10; Rad51 HR inh: -10; ROMK mod: -0.32; KCC2 mod: 0.87

What do the screens show for `O=Cc1ccc(-c2ccccc2OC(F)(F)F)o1`?
PKD1 inh: 0; Rad51 HR inh: 16; ROMK mod: 3.8*; ROMK hit retest: 0.11*

Results for CCOc1cc(/C=N/NC(=O)c2ccc(-c3csc(Nc4ccc(C)cc4)n3)cc2)ccc1OCC(=O)O ?
PKD1 inh: -6; Rad51 HR inh: -3; ROMK mod: 3.3*; KCC2 mod: -1.6; ROMK hit retest: inconclusive

Results for CC#CCN1c2ccccc2[C@]23C[C@@H](C(=O)OC)N(C(=O)NC4CCCCC4)C2=NC(C(=O)OC)=C(C(=O)OC)[C@H]13 ?
Rad51 HR inh: -10

How did C=CCc1cccc2cc(C(=O)NC(C)(C)C)c(=O)oc12 do in these assays?
PKD1 inh: -1; Rad51 HR inh: -13; ROMK mod: 7.4*; KCC2 mod: -0.12; ROMK hit retest: 0.072

What do the screens show for `O=C(Cn1nc(CNc2ccc(Cl)cc2)[n+]2c1CCCCC2)c1ccc(Br)cc1`?
PKD1 inh: 14; ROMK mod: -3.7*; KCC2 mod: -0.17; ROMK hit retest: 0.053*

What do the screens show for `O=C(O)COc1ccc(/C=N/NC(=O)c2ccc(-c3csc(Nc4ccc(Cl)cc4)n3)cc2)cc1`?
Rad51 HR inh: 7; KCC2 mod: 0.14

How did Cc1cc2c(cc1S(=O)(=O)N(C)c1ccccc1)NC(=O)CO2 do in these assays?
PKD1 inh: -1; ROMK mod: -5*; KCC2 mod: -2; ROMK hit retest: 0.053*

How did Cc1nn(C)c(C(=O)Sc2cccc(Cl)c2)c1[N+](=O)[O-] do in these assays?
Rad51 HR inh: 2; ROMK mod: -2.9*; KCC2 mod: -0.2; ROMK hit retest: 0.064*

Results for CCn1cc(C(=O)NCc2ccc(C)o2)c2cc(OC)c(OC)cc2c1=O ?
PKD1 inh: -9; Rad51 HR inh: -1; KCC2 mod: 1.6; ROMK hit retest: inconclusive

How did Cn1c(-[n+]2c(-c3ccccc3)cc(-c3ccccc3)cc2-c2ccccc2)nc2cc([N+](=O)[O-])ccc21 do in these assays?
PKD1 inh: -1; Rad51 HR inh: 0; KCC2 mod: -0.71; ROMK hit retest: 0.06*

Results for CC(/C=C1\SC(=S)N(c2ccc(C(=O)O)cc2)C1=O)=C\c1ccccc1 ?
ROMK mod: -2.5; KCC2 mod: -1.4

What do the screens show for `CCn1c(COc2ccc(=O)n(-c3ccccc3)n2)n[nH]c1=S`?
PKD1 inh: -2; Rad51 HR inh: 3; ROMK mod: 0.081; KCC2 mod: -0.067

What do the screens show for `COc1cccc(CNCCNC(=O)c2ccco2)c1OC`?
PKD1 inh: 2; Rad51 HR inh: -6; ROMK mod: 2.9*; KCC2 mod: 0.54; ROMK hit retest: 0.078

What do the screens show for `Nc1nonc1C(=O)NCCNCc1cc(Br)ccc1OCc1ccccc1F`?
PKD1 inh: 1; Rad51 HR inh: 2; ROMK mod: -4.2*; KCC2 mod: -2.1; ROMK hit retest: 0.049*

What do the screens show for `C(#CC12CC3CC(CC(C3)C1)C2)CN1CCOCC1`?
PKD1 inh: -7; Rad51 HR inh: 1; ROMK mod: -0.57; KCC2 mod: 0.079

What do the screens show for `Cc1cc(C)c2cc(C(=O)Nc3ccccc3)[nH]c2c1`?
Rad51 HR inh: 13; KCC2 mod: -0.12; ROMK hit retest: 0.079

How did COC(=O)c1ccccc1NC(=O)C/C(C)=N/NC(=O)CC#N do in these assays?
PKD1 inh: 2; Rad51 HR inh: 29; KCC2 mod: -0.49

Results for O=C(CSCc1ccc(Cl)cc1)Nc1ccc(S(=O)(=O)N2CCOCC2)cc1 ?
PKD1 inh: -14; Rad51 HR inh: 0; KCC2 mod: -0.025

Results for O=c1oc(/C=C/c2ccccc2)nc2sc3c(c12)CCC3 ?
PKD1 inh: -4; Rad51 HR inh: -4; ROMK mod: -3.7*; ROMK hit retest: 0.045*

What do the screens show for `N#Cc1nc(-c2ccc(OCc3ccccc3)cc2)oc1NCc1cccnc1`?
PKD1 inh: 1; Rad51 HR inh: -7; ROMK mod: -0.82

How did O=C(Cn1c(CO)nc2ccccc21)Nc1ccccc1Cl do in these assays?
PKD1 inh: -5; Rad51 HR inh: 0; ROMK mod: -2.5*; KCC2 mod: 1.9; ROMK hit retest: 0.062*

Results for CCOC(=O)c1oc2nc3c(cc2c1N)COC(C)(C)C3 ?
PKD1 inh: 4; Rad51 HR inh: 0; ROMK mod: 3.5*; KCC2 mod: 0.31; ROMK hit retest: 0.078

How did CCn1cc(C(=O)OCC(=O)OC2CC(C)CCC2C(C)C)c(=O)c2ccc(C)nc21 (stereo not given) do in these assays?
PKD1 inh: -4; Rad51 HR inh: -6; ROMK mod: 2.7*; ROMK hit retest: 0.064*

Results for O=[N+]([O-])c1cnn(-c2nc(-c3ccccc3)cc(C(F)(F)F)n2)c1 ?
PKD1 inh: 1; Rad51 HR inh: -10; KCC2 mod: -0.16

Results for CC1(C)C2CCC(C2)C1(C)NC(=O)CNCC1CCCCC1 (stereo not given) ?
PKD1 inh: 2; Rad51 HR inh: 2; ROMK mod: -2.4; KCC2 mod: 1

How did NC(=O)C1CCN(c2ncnc3c2c(-c2ccccc2)cn3-c2ccccc2)CC1 do in these assays?
PKD1 inh: 4; Rad51 HR inh: -13; KCC2 mod: 1.3; ROMK hit retest: 0.063*

How did Cc1cc(N2CCCC2)ccc1/C=C1\NC(=S)N(C)C1=O do in these assays?
PKD1 inh: -5; Rad51 HR inh: 0; ROMK mod: -3.2*; ROMK hit retest: 0.025*

What do the screens show for `Cc1cc(/C=N/N2CCN(C)CC2)c(C)n1-c1ccc(Cl)cc1`?
Rad51 HR inh: -4; KCC2 mod: 1

How did COCCNC(=O)c1ccccc1NC(=O)CSc1ccc(C)cc1 do in these assays?
PKD1 inh: 4; ROMK mod: -0.029; KCC2 mod: 0.29

How did CCc1cccc(CC)c1NC(=O)COC(=O)CC1c2ccccc2CCN1S(=O)(=O)c1ccc(F)cc1 (stereo not given) do in these assays?
PKD1 inh: -11; Rad51 HR inh: 3; ROMK mod: -3.8*; ROMK hit retest: 0.06*

What do the screens show for `Cc1ccccc1OCCn1cnc2cc([N+](=O)[O-])ccc2c1=O`?
PKD1 inh: -4; Rad51 HR inh: -4; ROMK mod: 0.29; KCC2 mod: 0.92

How did CCOC(=O)c1ccc(N2C(=O)c3n[nH]c(C)c3C2c2ccc(OC)c(OC)c2)cc1 (stereo not given) do in these assays?
PKD1 inh: 6; Rad51 HR inh: -2; KCC2 mod: -1.4; ROMK hit retest: 0.087
